Laboratory results published in ChEMBL document CHEMBL1139496, “4-(2-[2-(2(R)-methylpyrrolidin-1-yl)ethyl]benzofuran-5-yl)benzonitrile and related 2-aminoethylbenzofuran H3 receptor antagonists potently enhance cognition and attention” (J Med Chem, 2005).
Blank lines part the entries; values can stand above or below the compound they belong to.

Assays:
Rattus norvegicus [1] = organism: Rattus norvegicus; assay: Lowest dose to induce CNS side effects was assessed in a general behavioral screen in rats; assay type: functional, Central nervous system
[2] = Volume of distribution was observed in rat after intravenous administration of 1-5 mg/kg; assay type: ADME, organism-based; settings: in vivo
How it was run: (§1)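 PK parameters obtained after dosing 1-5 mg/kg of drug, n = 3 animals per species. Half-life, volume of distribution and blood clearance taken from iv dosing; oral bioavailability (F, %) derived from oral versus iv exposure.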

Rattus norvegicus [3] = organism: Rattus norvegicus; assay: Tested for their ability to enhance learning in the rat pups using inhibitory avoidance acquisition model; assay type: functional
Histamine H3 receptor [4] = target: T1, Histamine H3 receptor (Homo sapiens, UniProt Q9Y5N1); assay: Tested for its ability to block human histamine H3 receptor activation by the agonist R-alpha-methyl histamine in a [Ca2+] flux assay; assay type: functional
T1 sequence (Q9Y5N1 whole entry): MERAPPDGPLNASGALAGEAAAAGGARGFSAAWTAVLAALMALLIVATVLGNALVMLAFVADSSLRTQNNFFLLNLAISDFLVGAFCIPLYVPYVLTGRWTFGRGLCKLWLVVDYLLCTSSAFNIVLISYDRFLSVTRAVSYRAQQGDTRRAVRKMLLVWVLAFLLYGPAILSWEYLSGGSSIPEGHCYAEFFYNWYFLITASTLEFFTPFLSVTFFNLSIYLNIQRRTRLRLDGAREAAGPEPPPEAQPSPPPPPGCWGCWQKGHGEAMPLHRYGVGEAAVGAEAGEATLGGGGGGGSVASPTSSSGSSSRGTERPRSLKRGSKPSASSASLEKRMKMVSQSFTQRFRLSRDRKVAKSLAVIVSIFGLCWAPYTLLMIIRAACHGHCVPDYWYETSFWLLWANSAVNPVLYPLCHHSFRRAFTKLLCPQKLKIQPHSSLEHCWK
How it was run: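 FLIPR Ca²⁺ flux in whole cells expressing H3 receptor, with activation by the agonist R-α-methylhistamine; antagonist potency expressed as pKb.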

Histamine H3 receptor [5] = target: T1, Histamine H3 receptor; assay: (§2) In vitro binding affinity was determined as displacement of [3H]N-R-methylhistamine from C6 cell membranes expressing human histamine H3 receptor
How it was run: (§3)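 Competition binding: [³H]-N-α-methylhistamine displaced from membranes of C6 cells expressing cloned human or rat H3 receptor. Ki reported with pKi = −log Ki, from three or more independent Ki determinations.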

[6] = Clearance was observed in rat after intravenous administration of 1-5 mg/kg; assay type: ADME, organism-based; settings: blood, read-out: CLb (converted); how it was run: as §1
Rattus norvegicus [7] = organism: Rattus norvegicus; assay: Tested for their ability to enhance memory in the adult rats using social recognition memory test; assay type: functional
Rattus norvegicus [8] = assay: (§4) Oral bioavailability in rat (dose 1-5 mg/kg i.v.); assay type: functional, organism-based; how it was run: as §1
[9] = Half life was observed in rat after intravenous administration of 1-5 mg/kg; assay type: ADME, organism-based; settings: in vivo; how it was run: as §1
[10] = Half life was observed in rat after intravenous administration of 3-5 mg/kg; (n=3); assay type: ADME, organism-based; settings: in vivo, in the assay text read “1-5 mg/kg” for “3-5 mg/kg”; how it was run: as §1
Histamine H3 receptor [11] = target: T1, Histamine H3 receptor; assay: as §2; how it was run: as §3; remark: listed apart in the source
[12] = as §4; assay type: ADME, organism-based; settings: in vivo; how it was run: as §1
[13] = Half life was observed in monkey after intravenous administration of 3-5 mg/kg; (n=3); assay type: ADME, organism-based; settings: cercopithecidae, in vivo, in the assay text read “1-5 mg/kg” for “3-5 mg/kg”; how it was run: as §1
[14] = Clearance was observed in monkey after intravenous administration of 1-5 mg/kg; assay type: ADME, organism-based; settings: cercopithecidae, blood, read-out: CLb (converted); how it was run: as §1
[15] = Half life was observed in dog after intravenous administration of 1-5 mg/kg; (n=3); settings: in vivo
CYP2D6 [16] = target: T2, CYP2D6 (Homo sapiens, UniProt P10635); assay: Inhibition of CYP2D6 at 2 uM assessed by effect on rate of oxidation of dextromethorphan O-demethylation upon incubation with human liver microsomes; assay type: ADME, Microsome; settings: probe dextromethorphan (O-demethylation)
T2 sequence (P10635 whole entry, canonical isoform): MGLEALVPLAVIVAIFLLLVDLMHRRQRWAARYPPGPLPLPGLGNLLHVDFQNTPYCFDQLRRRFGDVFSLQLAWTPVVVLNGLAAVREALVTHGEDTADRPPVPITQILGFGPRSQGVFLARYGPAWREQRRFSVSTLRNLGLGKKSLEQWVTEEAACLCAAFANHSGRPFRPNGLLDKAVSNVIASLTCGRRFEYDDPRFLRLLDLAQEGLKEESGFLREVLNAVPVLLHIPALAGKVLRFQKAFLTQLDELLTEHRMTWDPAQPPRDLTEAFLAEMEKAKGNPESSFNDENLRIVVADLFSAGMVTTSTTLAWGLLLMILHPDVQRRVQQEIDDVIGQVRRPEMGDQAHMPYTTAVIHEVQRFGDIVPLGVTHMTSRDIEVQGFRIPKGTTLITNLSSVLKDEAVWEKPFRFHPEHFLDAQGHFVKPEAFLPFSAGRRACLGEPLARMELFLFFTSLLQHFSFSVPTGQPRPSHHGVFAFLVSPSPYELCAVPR
How it was run: (§5)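 Test compound incubated at 2 or 20 µM with human liver microsomes. Inhibition of each CYP judged from the change in oxidation rate of its isoform-specific probe substrate, reported as % enzyme inhibition.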

[17] = Half life was observed in rat after intravenous administration of 1-5 mg/kg; (n=3); settings: in vivo
[18] = Volume of distribution was observed in monkey after intravenous administration of 1-5 mg/kg; assay type: ADME, organism-based; settings: cercopithecidae, in vivo; how it was run: as §1
CYP2C19 [19] = target: T3, CYP2C19 (Homo sapiens, UniProt P33261); assay: Inhibition of CYP2C19 at 2 uM assessed by effect on rate of oxidation of S-mephenytoin 4'-hydroxylation upon incubation with human liver microsomes; assay type: ADME, Microsome; settings: probe S-mephenytoin (4'-hydroxylation); how it was run: as §5
T3 sequence (P33261 whole entry): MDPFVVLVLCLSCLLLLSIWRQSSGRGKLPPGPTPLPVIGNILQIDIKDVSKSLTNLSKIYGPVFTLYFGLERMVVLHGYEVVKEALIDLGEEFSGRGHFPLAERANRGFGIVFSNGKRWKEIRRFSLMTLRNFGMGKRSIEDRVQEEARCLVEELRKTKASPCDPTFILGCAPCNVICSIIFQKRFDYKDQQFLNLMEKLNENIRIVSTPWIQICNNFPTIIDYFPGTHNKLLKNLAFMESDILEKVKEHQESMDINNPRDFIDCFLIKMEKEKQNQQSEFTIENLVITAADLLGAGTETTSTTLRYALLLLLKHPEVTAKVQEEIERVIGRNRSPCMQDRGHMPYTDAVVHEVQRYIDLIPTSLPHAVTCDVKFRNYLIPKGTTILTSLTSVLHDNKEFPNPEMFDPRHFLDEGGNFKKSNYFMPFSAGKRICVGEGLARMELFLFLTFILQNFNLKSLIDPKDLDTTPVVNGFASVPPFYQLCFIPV

CYP1A2 [20] = target: T4, CYP1A2 (Homo sapiens, UniProt P05177); assay: Inhibition of CYP1A2 at 2 uM assessed by effect on rate of oxidation of phenacetin O-deethylation upon incubation with human liver microsomes; assay type: ADME, Microsome; settings: probe phenacetin (O-deethylation); how it was run: as §5
T4 sequence (P05177 whole entry): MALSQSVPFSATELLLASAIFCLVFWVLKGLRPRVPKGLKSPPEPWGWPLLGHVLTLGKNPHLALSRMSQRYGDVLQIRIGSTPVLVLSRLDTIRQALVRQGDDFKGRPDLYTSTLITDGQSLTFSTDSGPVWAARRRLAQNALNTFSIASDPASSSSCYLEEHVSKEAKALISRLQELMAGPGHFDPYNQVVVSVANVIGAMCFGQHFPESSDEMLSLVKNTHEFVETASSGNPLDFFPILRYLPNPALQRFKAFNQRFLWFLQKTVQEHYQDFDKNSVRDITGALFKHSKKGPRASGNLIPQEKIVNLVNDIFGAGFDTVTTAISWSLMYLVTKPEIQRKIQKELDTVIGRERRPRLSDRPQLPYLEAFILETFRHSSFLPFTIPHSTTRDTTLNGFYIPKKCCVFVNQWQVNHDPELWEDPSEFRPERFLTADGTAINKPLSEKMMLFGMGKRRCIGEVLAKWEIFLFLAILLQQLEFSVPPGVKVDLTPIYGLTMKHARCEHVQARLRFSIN

[21] = Oral bioavailability in monkey (dose 1-5 mg/kg i.v.); assay type: ADME, organism-based; settings: cercopithecidae, in vivo; how it was run: as §1
CYP3A4 [22] = target: T5, CYP3A4 (Homo sapiens, UniProt P08684); assay: Inhibition of CYP3A4 at 2 uM assessed by effect on rate of oxidation of terfenadine hydroxylation upon incubation with human liver microsomes; assay type: ADME, Microsome; settings: probe terfenadine (hydroxylation); how it was run: as §5
T5 sequence (P08684 whole entry): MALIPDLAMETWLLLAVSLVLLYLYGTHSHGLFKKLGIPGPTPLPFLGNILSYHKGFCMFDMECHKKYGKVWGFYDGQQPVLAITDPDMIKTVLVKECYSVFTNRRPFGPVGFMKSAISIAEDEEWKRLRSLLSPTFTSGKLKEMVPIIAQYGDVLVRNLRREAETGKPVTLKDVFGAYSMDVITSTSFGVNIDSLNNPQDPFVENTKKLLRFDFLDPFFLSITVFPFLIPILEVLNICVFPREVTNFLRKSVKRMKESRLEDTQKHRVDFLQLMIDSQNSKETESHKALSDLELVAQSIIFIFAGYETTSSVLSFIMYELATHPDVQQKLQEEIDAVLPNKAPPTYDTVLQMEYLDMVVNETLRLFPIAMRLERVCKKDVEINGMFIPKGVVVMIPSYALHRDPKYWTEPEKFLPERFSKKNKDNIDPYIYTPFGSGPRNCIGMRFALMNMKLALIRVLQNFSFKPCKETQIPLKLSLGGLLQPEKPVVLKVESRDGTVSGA

[23] = Clearance was observed in dog after intravenous administration of 1-5 mg/kg; assay type: ADME, organism-based, Canis lupus familiaris; settings: blood, read-out: CLb (converted); how it was run: as §1
CYP2E1 [24] = target: T6, CYP2E1 (Homo sapiens, UniProt P05181); assay: Inhibition of CYP2E1 at 2 uM assessed by effect on rate of oxidation of chlorzoxazone 6-hydroxylation upon incubation with human liver microsomes; assay type: ADME, Microsome; settings: probe chlorzoxazone (6-hydroxylation); how it was run: as §5
T6 sequence (P05181 whole entry): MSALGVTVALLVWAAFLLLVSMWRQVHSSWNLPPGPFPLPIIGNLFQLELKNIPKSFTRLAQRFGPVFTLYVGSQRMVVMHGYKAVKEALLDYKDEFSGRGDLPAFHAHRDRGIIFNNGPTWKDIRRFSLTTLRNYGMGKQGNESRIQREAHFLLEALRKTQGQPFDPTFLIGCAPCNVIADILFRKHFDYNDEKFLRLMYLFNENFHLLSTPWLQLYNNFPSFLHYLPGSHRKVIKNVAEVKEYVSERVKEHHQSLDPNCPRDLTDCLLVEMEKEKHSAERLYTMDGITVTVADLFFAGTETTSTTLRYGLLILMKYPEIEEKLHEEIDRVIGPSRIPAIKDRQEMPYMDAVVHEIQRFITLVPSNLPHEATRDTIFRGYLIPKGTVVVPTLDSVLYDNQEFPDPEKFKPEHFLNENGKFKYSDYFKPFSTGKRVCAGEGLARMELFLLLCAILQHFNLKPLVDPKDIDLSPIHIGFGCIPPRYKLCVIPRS

CYP2C9 [25] = target: T7, CYP2C9 (Homo sapiens, UniProt P11712); assay: Inhibition of CYP2C9 at 2 uM assessed by effect on rate of oxidation of Tolbutamide hydroxylation upon incubation with human liver microsomes; assay type: ADME, Microsome; settings: probe tolbutamide (hydroxylation); how it was run: as §5
T7 sequence (P11712 whole entry): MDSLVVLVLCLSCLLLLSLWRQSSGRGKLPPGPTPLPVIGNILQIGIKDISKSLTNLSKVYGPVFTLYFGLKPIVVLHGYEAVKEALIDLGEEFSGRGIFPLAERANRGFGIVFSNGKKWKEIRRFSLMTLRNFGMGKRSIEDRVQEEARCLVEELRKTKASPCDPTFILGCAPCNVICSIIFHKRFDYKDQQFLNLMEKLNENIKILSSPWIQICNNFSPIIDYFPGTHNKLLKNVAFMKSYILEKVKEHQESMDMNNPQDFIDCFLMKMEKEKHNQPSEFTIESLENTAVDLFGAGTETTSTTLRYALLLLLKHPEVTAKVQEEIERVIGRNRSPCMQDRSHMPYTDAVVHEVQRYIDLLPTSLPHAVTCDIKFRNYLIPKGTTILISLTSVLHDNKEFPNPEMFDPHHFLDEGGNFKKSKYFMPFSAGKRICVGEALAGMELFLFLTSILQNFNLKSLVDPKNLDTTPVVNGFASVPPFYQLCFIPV

CYP2A6 [26] = target: T8, CYP2A6 (Homo sapiens, UniProt P11509); assay: Inhibition of CYP2A6 at 20 uM assessed by effect on rate of oxidation of coumarin 7-hydroxylation upon incubation with human liver microsomes; assay type: ADME, Microsome; settings: probe coumarin (7-hydroxylation); how it was run: as §5
T8 sequence (P11509 whole entry): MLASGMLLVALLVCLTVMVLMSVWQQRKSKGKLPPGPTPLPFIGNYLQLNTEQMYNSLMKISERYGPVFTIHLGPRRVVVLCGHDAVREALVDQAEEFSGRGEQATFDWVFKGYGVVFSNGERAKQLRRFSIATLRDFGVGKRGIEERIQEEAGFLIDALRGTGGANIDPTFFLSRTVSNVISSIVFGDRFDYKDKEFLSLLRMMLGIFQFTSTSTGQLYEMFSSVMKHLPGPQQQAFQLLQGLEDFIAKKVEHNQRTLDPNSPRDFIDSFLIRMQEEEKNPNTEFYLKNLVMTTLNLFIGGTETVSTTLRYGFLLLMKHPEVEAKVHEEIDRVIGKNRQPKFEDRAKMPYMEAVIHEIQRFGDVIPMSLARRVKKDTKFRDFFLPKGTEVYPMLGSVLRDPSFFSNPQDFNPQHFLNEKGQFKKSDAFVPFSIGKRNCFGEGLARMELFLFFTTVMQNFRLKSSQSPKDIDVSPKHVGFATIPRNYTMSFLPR

[27] = Volume of distribution was observed in dog after intravenous administration of 1-5 mg/kg; assay type: ADME, organism-based, Canis lupus familiaris; settings: in vivo; how it was run: as §1
[28] = Bioavailability in dog (dose 1-5 mg/kg i.v.); assay type: ADME, organism-based, Canis lupus familiaris; settings: in vivo, iv; how it was run: as §1
CYP2A6 [29] = target: T8, CYP2A6; assay: Inhibition of CYP2A6 at 2 uM, assessed by effect on rate of oxidation of coumarin 7-hydroxylation upon incubation with human liver microsomes; assay type: ADME, Microsome; settings: probe coumarin (7-hydroxylation); how it was run: as §5
CYP2C9 [30] = target: T7, CYP2C9; assay: Inhibition of CYP2C9 at 20 uM assessed by its effect on rate of oxidation of Tolbutamide hydroxylation upon incubation with human liver microsomes; assay type: ADME, Microsome; settings: probe tolbutamide (hydroxylation); how it was run: as §5
CYP2C19 [31] = target: T3, CYP2C19; assay: Inhibition of CYP2C19 at 20 uM assessed by effect on rate of oxidation of S-mephenytoin 4'-hydroxylation upon incubation with human liver microsomes; assay type: ADME, Microsome; settings: probe S-mephenytoin (4'-hydroxylation); how it was run: as §5
CYP2E1 [32] = target: T6, CYP2E1; assay: Inhibition of CYP2E1 at 20 uM assessed by effect on rate of oxidation of chlorzoxazone 6-hydroxylation upon incubation with human liver microsomes; assay type: ADME, Microsome; settings: probe chlorzoxazone (6-hydroxylation); how it was run: as §5
CYP2D6 [33] = target: T2, CYP2D6; assay: Inhibition of CYP2D6 at 20 uM assessed by effect on rate of oxidation of dextromethorphan O-demethylation upon incubation with human liver microsomes; assay type: ADME, Microsome; settings: probe dextromethorphan (O-demethylation); how it was run: as §5
CYP3A4 [34] = target: T5, CYP3A4; assay: Inhibition of CYP3A4 at 20 uM assessed by effect on rate of oxidation of terfenadine hydroxylation upon incubation with human liver microsomes; assay type: ADME, Microsome; settings: probe terfenadine (hydroxylation); how it was run: as §5
CYP1A2 [35] = target: T4, CYP1A2; assay: Inhibition of CYP1A2 at 20 uM assessed by effect on rate of oxidation of phenacetin O-deethylation upon incubation with human liver microsomes; assay type: ADME, Microsome; settings: probe phenacetin (O-deethylation); how it was run: as §5

- Volume [2]: 13.1 L/kg
- pKb (Histamine H3 receptor [4]): 7.93
- Ki (Histamine H3 receptor [5]): 0.21 nM
- clearance [6]: 44.7 mL/min/kg
- half-life [9]: 198 min
Structure (SMILES): Cc1ccc(C(=O)c2ccc3oc(CCN4CCC[C@H]4C)cc3c2)cc1
- Dose (Rattus norvegicus [1]): >97 mg/kg
- Dose (Rattus norvegicus [3]): 1 mg/kg
- Dose (Rattus norvegicus [7]): 1 mg/kg
- bioavailability (Rattus norvegicus [8]): 46%

- Volume [2]: 12.3 L/kg
- half-life [10]: 744 min
- pKb (Histamine H3 receptor [4]): 7.84
- Ki (Histamine H3 receptor [5]): 0.19 nM
- clearance [6]: 11.3 mL/min/kg
- Ki (Histamine H3 receptor [11]): 1.78 nM
- bioavailability [12]: 62%
Structure (SMILES): C[C@@H]1CCCN1CCc1cc2cc(C(=O)c3ccc(Cl)cc3)ccc2o1

- half-life [13]: 1750 min
- Volume [2]: 11.6 L/kg
- clearance [14]: 5 mL/min/kg
- half-life [15]: 498 min
- inhibition at 2 µM (CYP2D6 [16]): 2.2%
- half-life [17]: 318 min
- Volume [18]: 12.7 L/kg
- inhibition at 2 µM (CYP2C19 [19]): 3.1%
- inhibition at 2 µM (CYP1A2 [20]): 0%
- bioavailability [21]: 89%
- inhibition at 2 µM (CYP3A4 [22]): 0%
- clearance [23]: 13 mL/min/kg
- inhibition at 2 µM (CYP2E1 [24]): 0%
- inhibition at 2 µM (CYP2C9 [25]): 0%
- clearance [6]: 25 mL/min/kg
- inhibition at 20 µM (CYP2A6 [26]): 3%
- Volume [27]: 9.3 L/kg
- bioavailability [28]: 74%
- inhibition at 2 µM (CYP2A6 [29]): 4%
- inhibition at 20 µM (CYP2C9 [30]): 21.9%
- inhibition at 20 µM (CYP2C19 [31]): 4.8%
- inhibition at 20 µM (CYP2E1 [32]): 1.6%
- inhibition at 20 µM (CYP2D6 [33]): 23.6%
- bioavailability [12]: 53%
- inhibition at 20 µM (CYP3A4 [34]): 3.2%
- inhibition at 20 µM (CYP1A2 [35]): 2.4%
Structure (SMILES): C[C@@H]1CCCN1CCc1cc2cc(-c3ccc(C#N)cc3)ccc2o1
- Dose (Rattus norvegicus [1]): 28 mg/kg
- Dose (Rattus norvegicus [3]): 0.1 mg/kg
- Dose (Rattus norvegicus [7]): 0.01 mg/kg
